Common to all, as to type: functional
The subject of one experiment is MCF7. As to the kind of experiment: Antitumor activity against human MCF7 cells after 48 hrs. As to conditions: MCF7, 48 h. The essentials: (§1)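 NCI-derived lines grown as monolayers in RPMI-1640 with 5% heat-inactivated FBS and 2 mM glutamine, 37 °C, 5% CO2. Plated at 1.5 × 10⁵ cells/mL (MCF-7, SF-268) or 0.75 × 10⁴ cells/mL (NCI-H460) and incubated 24 h. Continuous 48 h exposure to five serial concentrations (DMSO ≤0.5%). Sulforhodamine B stain, A492. GI50 is 50% net-growth inhibition from dose-response curves. Experiments run independently in duplicate.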

The subject of another experiment is SF-268. Kind of experiment: Antitumor activity against human SF268 cells after 48 hrs. As to conditions: SF-268, 48 h. The method in brief: as §1
The next experiment deals with NCI-H460. Kind of experiment: Antitumor activity against human NCI-H460 cells after 48 hrs. As to conditions: NCI-H460, 48 h. The essentials: as §1

Regarding `COC(=O)c1[nH]c2ccccc2c1-c1cccc2c1sc1ccccc12`, the GI50 in the experiment with MCF7 turned out to be 11 µM; in the experiment on SF-268 it was 17 µM; in the experiment on NCI-H460 it was 12.7 µM.
For `COC(=O)c1[nH]c2ccc3c4ccccc4sc3c2c1-c1ccccc1`, the results for the GI50 in the experiment with MCF7, in the experiment on SF-268 and in the experiment on NCI-H460 were 72.7 µM, 50 µM and 40.3 µM, respectively.
As to `COC(=O)c1[nH]c2ccccc2c1-c1cccc2c1oc1ccccc12`, the values for the GI50 in the experiment with MCF7, with SF-268 and in the experiment with NCI-H460 were 26.5 µM, 35 µM and 18 µM, respectively.
For `COc1cccc2c1C(=O)c1c(O)c3c(c(O)c1C2=O)C[C@@](O)(C(=O)CO)C[C@@H]3O[C@H]1C[C@H](N)[C@H](O)[C@H](C)O1` [DOXORUBICIN] the same measures were 0.0428 µM, 0.094 µM and 0.094 µM.

Values taken from ChEMBL document CHEMBL1150304, “Synthesis of new heteroaryl and heteroannulated indoles from dehydrophenylalanines: Antitumor evaluation” (2008).
